# Measurements gathered from unrelated publications.
# Each line is one published result; the experiments were not run side by side.
# USP51: Ubiquitin carboxyl-terminal hydrolase 51 (USP51, Homo sapiens, UniProt Q70EK9)
# CA12: Carbonic anhydrase 12 (CA12, Homo sapiens, UniProt O43570)
# DRD3: D(3) dopamine receptor (DRD3, Homo sapiens, UniProt P35462)
# SLC6A3: Sodium-dependent dopamine transporter (SLC6A3, Homo sapiens, UniProt Q01959)
Compound,target,assay,test system,setting,inhibition [%]
COc1ccc([C@@H]2CC(=O)c3c(O)cc(O[C@@H]4O[C@H](CO[C@@H]5O[C@@H](C)[C@H](O)[C@@H](O)[C@H]5O)[C@@H](O)[C@H](O)[C@H]4O)cc3O2)cc1O,USP51,"enzyme activity, inhibitor",,5 µM,30
O=C1NC(=S)C(=Cc2cn(-c3ccccc3)nc2-c2ccc(Br)cc2)S1,CA12,"enzyme activity, inhibitor, absorbance",,100 µM,75
Nc1ncnc2c1ncn2[C@@H]1O[C@H](CO)C[C@H]1O,USP51,"enzyme activity, inhibitor",,5 µM,24
CCOC(=O)C1CSc2[nH]c(=O)sc2C1c1cn(-c2ccccc2)nc1-c1ccc(C)cc1 (stereo not shown),CA12,"enzyme activity, inhibitor, absorbance",,10 nM,11.9
COc1cc(OC)c(OC)cc1CN1CCN(Cc2c[nH]c3ccccc23)CC1,DRD3,"enzyme activity, inhibitor",,10 µM,8.6
O=C(c1ccc(F)cc1)N(Cc1ccccc1)C1CCCCC1,"Sodium- and chloride-dependent GABA transporter 1 (Slc6a1, Rattus norvegicus, UniProt P23978)",transporter uptake,,10 µM,4
NS(=O)(=O)c1ccc(CCNCc2ccc(OCc3cccs3)cc2)cc1,DRD3,"enzyme activity, inhibitor",,10 µM,24.2
CCOC(=O)C1CSc2[nH]c(=O)sc2C1c1cn(-c2ccccc2)nc1-c1ccc(OC)cc1 (stereo not shown),CA12,"enzyme activity, inhibitor, absorbance",,1 µM,58.2
CC(C)(COP(=O)(O)OP(=O)(O)OC[C@H]1O[C@@H](n2cnc3c(N)ncnc32)[C@H](O)[C@@H]1OP(=O)(O)O)[C@@H](O)C(=O)NCCC(=O)NCCS,"Histone acetyltransferase KAT2A (KAT2A, Homo sapiens, UniProt Q92830)","enzyme activity, inhibitor, mobility shift",,10 µM,29
O=c1c(O[C@@H]2O[C@H](CO)[C@H](O)[C@H](O)[C@H]2O)c(-c2ccc(O)c(O)c2)oc2cc(O)cc(O)c12,USP51,"enzyme activity, inhibitor",,5 µM,54
O=C1C2CCCN2C(=O)N1CCCCN1CCN(c2ccccc2)CC1 (stereo not shown),DRD3,"enzyme activity, inhibitor",,10 µM,33.5
COc1ccc(-c2oc3c(CC=C(C)C)c(O[C@@H]4O[C@H](CO)[C@@H](O)[C@H](O)[C@H]4O)cc(O)c3c(=O)c2O[C@@H]2O[C@@H](C)[C@H](O)[C@@H](O)[C@H]2O)cc1,USP51,"enzyme activity, inhibitor",,5 µM,7
Cc1[nH]n(-c2ccc([N+](=O)[O-])cc2)c(=O)c1C=NCCN1CCN(C(=O)c2cccc(F)c2)CC1,DRD3,"enzyme activity, inhibitor",,10 µM,-24.9
Clc1ccc(C(c2ccccc2)c2nnnn2CCCCN2CCN(CC=Cc3ccccc3)CC2)cc1 (stereo not shown),SLC6A3,"transporter uptake, inhibitor",HEK293,1 µM,82.2
Cc1cccc(N2CCN(CC(O)COc3ccc4ccccc4c3)CC2)c1C (stereo not shown),DRD3,"enzyme activity, inhibitor",,10 µM,52.9
CC(=O)c1ccc(O)c(C(=O)O)c1,USP51,"enzyme activity, inhibitor",,5 µM,29
c1ccc(CCCC2CCN(CCCn3nnnc3C(c3ccccc3)c3ccccc3)CC2)cc1,SLC6A3,"transporter uptake, inhibitor",HEK293,1 µM,30.4
COc1ccc(N2CCN(CC(O)COc3ccc(C(C)=O)cc3OC)CC2)cc1 (stereo not shown),DRD3,"enzyme activity, inhibitor",,10 µM,0.2
OC[C@H]1NC[C@H](O)[C@@H](O)[C@@H]1O,USP51,"enzyme activity, inhibitor",,5 µM,0
CCOC(=O)C1CSc2[nH]c(=O)sc2C1c1cn(-c2ccccc2)nc1-c1ccc(Cl)cc1 (stereo not shown),CA12,"enzyme activity, inhibitor, absorbance",,10 µM,85.5
Clc1ccc(C(c2ccccc2)c2nnnn2CCCCN2CCN(CCCc3ccccc3)CC2)cc1 (stereo not shown),SLC6A3,"transporter uptake, inhibitor",HEK293,1 µM,81.6
COc1ccccc1O,USP51,"enzyme activity, inhibitor",,5 µM,0
